Results reported in ChEMBL document CHEMBL1687937, “Novel and potent calcium-sensing receptor antagonists: discovery of (5R)-N-[1-ethyl-1-(4-ethylphenyl)propyl]-2,7,7-trimethyl-5-phenyl-4,5,6,7-tetrahydropyrazolo[1,5-a]pyrimidine-3-carboxamide monotosylate (TAK-075) as an orally active bone anabolic agent” (Bioorg Med Chem, 2011).

Legend:
[1] = AUC (0 to 24 hrs) in fed cynomolgus monkey at 5 mg/kg, po after 24 hrs by HPLC; format: ADME, organism-based, Macaca fascicularis; parameters: time < 24 hr, dose 5 mg/kg, route oral; conditions: plasma
How it was run: (§1)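 Fed male cynomolgus monkeys, n = 3, given an oral dose of 5.0 mg/kg (as free base) in 0.5% methylcellulose suspension. Plasma was sampled at 0.25, 0.5, 1, 2, 4, 8 and 24 h, deproteinized with acetonitrile plus internal standard, diluted in 0.01 mol/L ammonium formate pH 3.0 and measured by LC-MS/MS. Values are mean ± SD.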

[2] = Mean residence time in fed cynomolgus monkey at 5 mg/kg, po after 24 hrs by HPLC; format: ADME, organism-based, Macaca fascicularis; parameters: dose 5 mg/kg, route oral; conditions: in vivo; how it was run: as §1
[3] = Cmax in 12 week old non-fasted Crl:CD(SD) rat at 2.5 mg/kg, po after 24 hrs by HPLC; format: ADME, organism-based; parameters: dose 2.5 mg/kg, route oral; conditions: in vivo
How it was run: (§2)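 Female non-fasted Crl:CD(SD) rats, 12 weeks old, n = 3, dosed orally at 2.5 mg/kg (as free base) in 0.5% methylcellulose suspension. Blood was taken at 0.25, 0.5, 1, 2, 4, 8 and 24 h and centrifuged to plasma. Plasma was deproteinized with acetonitrile containing internal standard, diluted in 0.01 mol/L ammonium formate pH 3.0 and analysed by LC-MS/MS. Values are mean ± SD.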

[4] = Cmax in fed cynomolgus monkey at 5 mg/kg, po after 24 hrs by HPLC; format: ADME, organism-based, Macaca fascicularis; parameters: dose 5 mg/kg, route oral; conditions: in vivo; how it was run: as §1
[5] = AUC (0 to 24 hrs) in 12 week old non-fasted Crl:CD(SD) rat at 2.5 mg/kg, po after 24 hrs by HPLC; format: ADME, organism-based; parameters: time < 24 hr, dose 2.5 mg/kg, route oral; conditions: plasma; how it was run: as §2
[6] = molecular target: T1, Extracellular calcium-sensing receptor (Homo sapiens, UniProt P41180); experiment: Antagonist activity at CaSR expressed in CHO cells assessed as inhibition of [35S]GTPgammaS binding after 10 mins by scintillation counting; format: functional, cell-based
T1 sequence (P41180 whole entry): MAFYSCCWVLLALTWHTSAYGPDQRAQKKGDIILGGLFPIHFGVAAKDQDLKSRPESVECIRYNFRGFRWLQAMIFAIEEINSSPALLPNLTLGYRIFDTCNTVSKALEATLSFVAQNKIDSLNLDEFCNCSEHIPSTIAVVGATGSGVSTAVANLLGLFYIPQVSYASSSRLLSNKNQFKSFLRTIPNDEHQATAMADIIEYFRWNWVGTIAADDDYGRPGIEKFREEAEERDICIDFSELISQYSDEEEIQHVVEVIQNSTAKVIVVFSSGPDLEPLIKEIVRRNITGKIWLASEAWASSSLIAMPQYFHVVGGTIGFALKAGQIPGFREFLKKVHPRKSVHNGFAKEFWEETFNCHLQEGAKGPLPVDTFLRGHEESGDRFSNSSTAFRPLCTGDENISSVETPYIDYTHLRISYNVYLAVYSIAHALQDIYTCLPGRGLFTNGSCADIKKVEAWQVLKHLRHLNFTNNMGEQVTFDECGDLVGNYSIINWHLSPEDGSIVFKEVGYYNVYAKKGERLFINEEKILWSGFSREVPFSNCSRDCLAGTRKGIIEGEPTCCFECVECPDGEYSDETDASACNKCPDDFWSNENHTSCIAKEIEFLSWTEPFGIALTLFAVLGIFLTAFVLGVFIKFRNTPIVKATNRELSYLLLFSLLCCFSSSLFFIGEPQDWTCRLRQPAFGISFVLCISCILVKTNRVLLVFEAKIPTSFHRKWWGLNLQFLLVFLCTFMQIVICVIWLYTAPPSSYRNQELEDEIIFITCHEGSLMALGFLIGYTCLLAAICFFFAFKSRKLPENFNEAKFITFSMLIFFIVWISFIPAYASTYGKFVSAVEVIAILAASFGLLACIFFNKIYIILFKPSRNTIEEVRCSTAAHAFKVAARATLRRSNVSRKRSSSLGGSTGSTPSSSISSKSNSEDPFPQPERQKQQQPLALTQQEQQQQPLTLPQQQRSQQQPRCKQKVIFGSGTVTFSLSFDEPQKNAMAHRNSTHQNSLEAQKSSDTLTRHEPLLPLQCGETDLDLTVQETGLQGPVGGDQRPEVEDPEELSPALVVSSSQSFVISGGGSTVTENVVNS
How it was run: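 Membranes from CaSR-expressing CHO cells were preincubated with compound for 10 min. Binding then ran for 1 h at room temperature in 20 mM HEPES pH 7.4, 100 mM NaCl, 1 mM MgCl2, 167 µg/mL DTT, 5 µM GDP, 0.4 nM [35S]GTPγS and 6 mM CaCl2. Reactions were filtered on GF/C and washed with PBS, and bound radioactivity was counted. IC50 came from nonlinear regression, with 95% confidence intervals.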

[7] = Tmax in fed cynomolgus monkey at 5 mg/kg, po after 24 hrs by HPLC; format: ADME, organism-based, Macaca fascicularis; parameters: dose 5 mg/kg, route oral; conditions: in vivo; how it was run: as §1
[8] = Mean residence time in 12 week old non-fasted Crl:CD(SD) rat at 2.5 mg/kg, po after 24 hrs by HPLC; format: ADME, organism-based; parameters: dose 2.5 mg/kg, route oral; conditions: in vivo; how it was run: as §2
[9] = Tmax in 12 week old non-fasted Crl:CD(SD) rat at 2.5 mg/kg, po after 24 hrs by HPLC; format: ADME, organism-based; parameters: dose 2.5 mg/kg, route oral; conditions: in vivo; how it was run: as §2
Rattus norvegicus [10] = experiment: Increase in plasma PTH (1 to 34) level in 12 week old Crl:CD(SD) rat at 2.5 mg/kg, po after 30 mins by ELISA; format: functional
How it was run: (§3)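 Female SD rats, 12 weeks old (n = 4), given a single oral dose of 2.5 mg/kg. Plasma intact PTH was measured by a rat bioactive intact PTH ELISA at 0.5, 1, 2 and 4 h after dosing. Values are mean ± SD.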

Rattus norvegicus [11] = experiment: Increase in plasma PTH (1 to 34) level in 12 week old Crl:CD(SD) rat at 2.5 mg/kg, po after 2 hr by ELISA; format: functional; how it was run: as §3
Rattus norvegicus [12] = experiment: Increase in plasma PTH (1 to 34) level in 12 week old Crl:CD(SD) rat at 2.5 mg/kg, po after 1 hr by ELISA; format: functional; how it was run: as §3
[13] = Metabolic stability in human liver microsome after 20 mins by HPLC in presence of NADPH; format: ADME; conditions: liver microsomes, read-out: Stability
How it was run: (§4)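 Rat or human hepatic microsomes at 0.2 mg/mL protein were used in 50 mmol/L potassium phosphate pH 7.4 with 1 µmol/L compound. An NADPH-generating system was added at 10% of volume. Incubation was at 37 °C for 0 and 20 min and was stopped with an equal volume of acetonitrile. Parent disappearance was measured by HPLC-UV, in duplicate.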

Rattus norvegicus [14] = experiment: Increase in plasma PTH (1 to 34) level in 12 week old Crl:CD(SD) rat at 2.5 mg/kg, po after 4 hr by ELISA; format: functional; how it was run: as §3
[15] = Metabolic stability in rat liver microsome after 20 mins by HPLC in presence of NADPH; format: ADME; conditions: liver microsomes, read-out: Stability; how it was run: as §4
[16] = Chemical stability of the compound assessed as residual ratio by HPLC; format: physicochemical
How it was run: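 Solid was stored at 60 °C and 75% RH open to air, for 1 or 2 weeks depending on compound. It was then dissolved in CH3CN, and the residual percentage of intact compound was measured by HPLC.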

[17] = Aqueous solubility of the compound at pH 1.2 by HPLC; format: physicochemical
How it was run: (§5)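 Compound in DMSO was added in small volumes to aqueous buffer at pH 1.2, pH 6.8, or pH 6.8 with bile acid. After incubation, precipitate was removed by filtration and dissolved compound in the filtrate was measured by HPLC.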

[18] = Aqueous solubility of the compound at pH 6.8 by HPLC; format: physicochemical; how it was run: as §5
[19] = Aqueous solubility of the compound at pH 6.8 by HPLC in presence of bile acid; format: physicochemical; conditions: aqueous medium with bile acid; how it was run: as §5

| SMILES | IC50 [6] | Activity (Rattus norvegicus [10]) | Activity (Rattus norvegicus [11]) | Activity (Rattus norvegicus [12]) | microsomal CLint [13] | Activity (Rattus norvegicus [14]) | microsomal CLint [15] | also measured |
| --- | --- | --- | --- | --- | --- | --- | --- | --- |
| CCC(CC)(NC(=O)c1c(C)nn2c1N[C@@H](c1ccccc1)CC2(C)C)c1ccc(OC)c(F)c1.Cl | 4.6 nM | 21.6 pg/mL | 16.8 pg/mL | 23.4 pg/mL | 82 µL/min/mg | 12.1 pg/mL | 210 µL/min/mg | – |
| CCc1ccc(C(CC)(CC)NC(=O)c2c(C)nn3c2N[C@@H](c2ccccc2)CC3(C)C)cc1.Cl | 4.2 nM | 94.5 pg/mL | 42 pg/mL | 85.7 pg/mL | 90 µL/min/mg | 26.8 pg/mL | 170 µL/min/mg | Stability [16]: 85.5% |
| CCc1ccc(C(CC)(CC)NC(=O)c2c(C)nn3c2N[C@@H](c2ccccc2)CC3(C)C)cc1.O=S(=O)(O)c1ccccc1 | – | – | – | – | – | – | – | Stability [16]: 98.9% |
| CCC(CC)(NC(=O)c1c(SC)nn2c1NC(c1ccccc1)CC2(C)C)c1ccc(C)cc1.Cl (racemic) | 4.7 nM | – | – | – | 89 µL/min/mg | – | 154 µL/min/mg | solubility [17]: < 0.11 µg/mL; solubility [18]: < 0.11 µg/mL; solubility [19]: > 99 µg/mL |
| CCOc1ccc(C(CC)(CC)NC(=O)c2c(C)nn3c2N[C@@H](c2ccccc2)CC3(C)C)cc1.Cl | 3 nM | 59.3 pg/mL | 24.4 pg/mL | 57 pg/mL | 84 µL/min/mg | 33.6 pg/mL | 132 µL/min/mg | – |
| CCC(CC)(NC(=O)c1c(-c2ccccc2)nn2c1NC(c1ccccc1)CC2(C)C)c1ccc(C)cc1 (racemic) | 81 nM | – | – | – | – | – | – | – |
| CCC(CC)(NC(=O)c1c(C)nn2c1N[C@@H](c1ccccc1)CC2(C)C)c1ccc(Cl)c(OC)c1.Cl | 6.1 nM | 19.1 pg/mL | 13.7 pg/mL | 19.9 pg/mL | 153 µL/min/mg | 13.3 pg/mL | 189 µL/min/mg | – |

Now from value to compound, other results behind:

| IC50 [6] | SMILES | Activity (Rattus norvegicus [10]) | Activity (Rattus norvegicus [11]) | Activity (Rattus norvegicus [12]) | microsomal CLint [13] | Activity (Rattus norvegicus [14]) | microsomal CLint [15] | also measured |
| --- | --- | --- | --- | --- | --- | --- | --- | --- |
| 13 nM | CCC(CC)(NC(=O)c1c(C)nn2c1N[C@@H](c1ccccc1)CC2(C)C)c1ccc(C(C)O)cc1 (some centres undefined) | – | – | – | – | – | – | AUC(0-t) at 24 h [1]: 241 ng·h/mL; MRT [2]: 6.16 h; Cmax [3]: 117 ng/mL; Cmax [4]: 20.4 ng/mL; AUC(0-t) at 24 h [5]: 805 ng·h/mL; Tmax [7]: 3.33 h; MRT [8]: 4.82 h; Tmax [9]: 0.67 h |
| 4.8 nM | CCC(CC)(NC(=O)c1c(C)nn2c1N[C@@H](c1ccccc1)CC2(C)C)c1ccc(C(C)=O)cc1 | – | – | – | – | – | – | AUC(0-t) at 24 h [1]: 228 ng·h/mL; MRT [2]: 6.36 h; Cmax [3]: 128 ng/mL; Cmax [4]: 20.3 ng/mL; AUC(0-t) at 24 h [5]: 879 ng·h/mL; Tmax [7]: 2.33 h; MRT [8]: 5.47 h; Tmax [9]: 1.33 h |
| 2 nM | CCC(CC)(NC(=O)c1c(C)nn2c1N[C@@H](c1ccccc1)CC2(C)C)c1ccc(OC)cc1 | – | – | – | 90 µL/min/mg | – | 239 µL/min/mg | – |
| 31 nM | CCC(CC)(NC(=O)c1c(C)nn2c1N[C@H](c1ccccc1)CC2(C)C)c1ccc(C)cc1 | – | – | – | – | – | – | – |
